High-throughput results: PubChem, several laboratories
Rows were chosen to be rich in hits. Some 5.5% of all compounds tested hit in one or more screens of this group.
STAT1 activator = STAT1 signaling activation; hit rate 2.6% among 200,000; NIH 3T3 STAT1-luciferase reporter, IFN-gamma, luminescence; 100% = IFN-gamma alone, no compound; AID 932; activation (% of control), % at 5.5 µM;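 active = activation above the screen-wide mean activation plus 3 SD, cut at about 130% in these data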;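 also: raw ratio to IFN-gamma control signal so 100% means no change and 0% no light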
STAT3 act = increases IL-6 driven STAT3 reporter signal. activation (% of control), % at 5.6 µM. hit rate 0.91% among 190,000. U3A cells, IL-6 STAT3-luciferase reporter, luminescence; 100% = signal with IL-6 EC80 alone. AID 871;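 active = activation above the screen-wide mean of compound activation plus 3 SD, cut at about 130% in these data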;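 also: 0% = background luminescence of wells with medium and substrate only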
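Assay system – human STAT1-deficient U3A cells with stable STAT3-luciferase reporter · Also added – IL-6 (33 ng/mL) · Schedule – compound 1 h, then IL-6 6 h at 37 °C · Technique – reporter luminescence signal · Evaluation – % activation versus median of IL-6-stimulated wells · Benchmarks – IL-6-only wells as 100% reference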
STAT1 blocker = STAT1 signaling inhibition; AID 920; hit rate 0.35% among 200,000; inhibition, % at 5.5 µM; NIH 3T3 STAT1-luciferase reporter, IFN-gamma, luminescence;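 active = inhibition above a set limit, the mean inhibition across all tested compounds plus 3 SD, cut at about 34% in these data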;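 also: 0% = IFN-gamma with DMSO and 100% = IFN-gamma with 300 µM nifuroxazide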
STAT3 blocker = reduces IL-6 driven STAT3 reporter signal; hit rate 0.89% among 190,000; U3A cells, IL-6 STAT3-luciferase reporter, luminescence; host cell line lacks STAT1; inhibition, % at 5.5 µM; AID 862;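 active = inhibition above the mean inhibition across all screened compounds plus 3 SD, cut at about 44% in these data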;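 also: 0% = DMSO only wells and 100% = 100 µM nifuroxazide control wells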
KCC2 mod = modulators of human KCC2 chloride dependent transport. AID 1456. KCC2 cells, thallium flux FluoZin-2 fluorescence. hit rate 2.2% among 190,000. B-score of Tl+ flux slope (higher = more flux/activation; lower = inhibition) at 10 µM;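 active = thallium flux slope and its plate-corrected score both differing from the plate sample mean at a set confidence after two filtering rounds, in either direction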;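 also: slope of fluorescence scaled to starting intensity during 10 to 20 s after thallium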
HSV replic up = HSV replication enhancement; HSV replication augmentation in cells, fold increase; maximum fold increase; hit rate 0.005% among 220,000; in the data active = maximum fold increase above about 1.5; inconclusive = no clear call, values can overlap the other calls; tested in PC3 cells
KCC2 sec1 = KCC2 (human) modulation, secondary assay; shares compounds with KCC2 mod; HEK293-KCC2, thallium flux, FluoZin2 fluorescence; stronger effect = higher value; normalised thallium flux (F/F0 slope) at 10 µM; hit rate 15% among 3,700;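 active = thallium flux slope above the same plate's solvent-only control mean plus 3 SD; inconclusive = the two replicate wells disagree; inactive = no significant difference from solvent-only control wells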
KCC2 bumet counter = thallium flux persisting under bumetanide in KCC2 cells, counter-screen secondary assay. shares compounds with KCC2 mod. HEK293-KCC2 + bumetanide/ouabain, thallium flux FluoZin2; stronger effect = higher value. normalized thallium flux at 10 µM. hit rate 49% among 3,700;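 active = thallium entry rate above the same plate's blocked-transporter control wells by more than 3 SD; inconclusive = the two repeat wells disagree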;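 also: raw slope of fluorescence over initial fluorescence between 10 and 20 s after thallium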
KCC2 sec2 = KCC2 (human) modulation, second secondary assay. shares compounds with KCC2 mod. HEK293-KCC2, thallium flux FluoZin2 fluorescence; actives lie on both sides; F/F0 rise rate, 10–20 s post-thallium. normalized thallium flux at 10 µM. hit rate 23% among 3,700. AID 1715;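 active = thallium flux slope more than 3 SD above or below the plate's solvent-only control mean, mostly below; inconclusive = the two repeat wells disagreed; inactive = no significant shift from solvent-only controls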;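 also: raw slope with 0.1% DMSO as baseline and bumetanide as block control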
HEK293 Tl flux = counter-screen for KCC2 modulators: effect in parental HEK293 cells. shares compounds with KCC2 mod. thallium flux FluoZin2, ouabain; baseline-ratio fluorescence slope, 10–20 s after thallium. thallium flux rate (normalised fluorescence) at 10 µM. hit rate 46% among 3,700;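 active = thallium flux rate significantly above the same plate's solvent-only control wells, beyond their mean plus 3 SD; inconclusive = the two replicate wells gave conflicting results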
KCC2 retest ouab = modulates human KCC2 on retest with ouabain. shares compounds with KCC2 mod. HEK293-KCC2, thallium flux FluoZin2 fluorescence; bidirectional: low = inhibitor, high = activator. raw Tl+ flux slope (below DMSO = inhibition, above = activation) at 10 µM. hit rate 48% among 3,700. AID 1717;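 active = thallium flux slope beyond 3 SD from same-plate DMSO control mean in most replicates, usually higher, sometimes lower; inconclusive = repeat tests gave conflicting results; inactive = no significant difference from controls in most replicates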;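 also: slope of initial-normalized fluorescence between seconds 10 and 20 after thallium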
HEK293 Tl flux2 = parental HEK flux effect, counter-screen 2. thallium flux slope at 10 µM. hit rate 33% among 3,700. shares compounds with KCC2 mod. HEK293 parental, thallium flux FluoZin-2 fluorescence slope;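 active = thallium flux slope above the same plate's solvent-control mean plus 3 SD in both duplicate wells; inconclusive = duplicate wells that disagreed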;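 also: run without ouabain in cells lacking the KCC2 cotransporter; slope of fluorescence scaled to its starting value between 10 and 20 s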
Starred values were filed as active, the others as inactive.

For CC1(C)CC(=O)c2sc(NC(=O)c3ccco3)nc2C1 the results were STAT1 activator 103, STAT3 act 95, STAT1 blocker -3, STAT3 blocker 14, KCC2 mod -0.0067 and HSV replic up inactive.
COc1cccc(NC(=O)N2CCCC2C(=O)NCc2ccccc2F)c1 (centres undefined) was read as STAT1 activator 97, STAT3 act 105, STAT1 blocker 2, STAT3 blocker 7, KCC2 mod 0.0056 and HSV replic up inactive.
`CC(=O)c1ccc(N(C(=O)Cn2nnc(-c3ccccc3)n2)C(C(=O)NC2CCCCC2)c2ccccn2)cc1` (centres undefined) gave STAT1 activator 96, STAT3 act 100, STAT1 blocker 5, STAT3 blocker -2, KCC2 mod 0.22 and HSV replic up inactive.
NNC(=O)CN1C(c2ccccc2Br)=Nc2ccc(Br)cc2C1c1ccccc1 (centres undefined) was read as STAT1 activator 107, STAT3 act 101, STAT1 blocker -8, STAT3 blocker 2, KCC2 mod -0.015 and HSV replic up inactive.
O=C(Nc1nnc(C2CC2)o1)c1ccc(S(=O)(=O)N2CCCc3ccccc32)cc1 was read as KCC2 mod 4.4*, KCC2 sec1 0.012*, KCC2 bumet counter 0.025*, KCC2 sec2 0.032, HEK293 Tl flux 0.012*, KCC2 retest ouab inconclusive and HEK293 Tl flux2 0.011.
For CCNC(=S)SCCOc1ccccc1C the results were STAT1 activator 100, STAT3 act 94, STAT1 blocker 0, STAT3 blocker 7, KCC2 mod 0.038 and HSV replic up inactive.
`Cc1ccc(SCCNC(=S)Nc2cc(C)ccc2C)cc1` gave STAT1 activator 99, STAT3 act 100, STAT1 blocker 4, STAT3 blocker 0, HSV replic up inactive, KCC2 sec1 0.0069, KCC2 bumet counter 0.005, KCC2 sec2 0.029, HEK293 Tl flux inconclusive, KCC2 retest ouab inconclusive and HEK293 Tl flux2 0.009.
`O=C(C1=NNCC1c1ccccc1)C1OC1c1ccccc1` (centres undefined) gave KCC2 mod -1.9 and HSV replic up inactive.
`CC1(C)OC(=O)C(=NNc2ccc(Cl)cc2)C(=O)O1` gave STAT1 activator 104, STAT3 act 84, STAT1 blocker -4, STAT3 blocker 18, KCC2 mod 0.054 and HSV replic up inactive.
O=S(=O)(Nc1nc2ccccc2nc1Nc1cccc(S(=O)(=O)N2CCCCC2)c1)c1ccccc1 was read as STAT1 activator 93, STAT3 act 99, STAT1 blocker 8, STAT3 blocker 1, KCC2 mod -3.5*, HSV replic up inactive, KCC2 sec1 0.0063, KCC2 bumet counter 0.0068, KCC2 sec2 0.026, HEK293 Tl flux inconclusive, KCC2 retest ouab inconclusive and HEK293 Tl flux2 0.0097.
`CCn1nnnc1SCC(=O)c1cc(OC)ccc1OC` gave STAT1 activator 104, STAT3 act 99, STAT1 blocker -4, STAT3 blocker 8, KCC2 mod 0.29 and HSV replic up inactive.
For CC1CCCCN1C(=O)CSc1ccc(-c2ccc(F)cc2)nn1 (centres undefined) the results were STAT1 activator 108, STAT3 act 112, STAT1 blocker -8, STAT3 blocker -9, HSV replic up inactive, KCC2 sec1 0.01, KCC2 bumet counter 0.0064, KCC2 sec2 0.028*, HEK293 Tl flux 0.0044, KCC2 retest ouab 0.017* and HEK293 Tl flux2 0.011.
For Cc1ccc(OCC(=O)Nc2ccc(N(C)C)cc2)cc1 the results were STAT1 activator 91, STAT3 act 100, STAT1 blocker 9, STAT3 blocker 5, KCC2 mod 2.3 and HSV replic up inactive.
For CCOC(=O)c1sc(NC(=O)C(C)C)c(C#N)c1C the results were STAT1 activator 100, STAT3 act 92, STAT1 blocker -2, STAT3 blocker 12, KCC2 mod 0.088 and HSV replic up inactive.
`Cc1cccc(NC(=O)c2cccc(N3C(=O)C4C5CCC(C5)C4C3=O)c2)c1C` (centres undefined) gave STAT1 activator 97, STAT3 act 96, STAT1 blocker 3, STAT3 blocker 12, KCC2 mod 6.2*, HSV replic up inactive, KCC2 sec1 0.0075, KCC2 bumet counter 0.0046, KCC2 sec2 0.029, HEK293 Tl flux 0.0079, KCC2 retest ouab 0.019 and HEK293 Tl flux2 0.011.
For Cc1[nH]c2ccccc2c1SCC(=O)N1CCN(c2ccccc2)CC1 the results were STAT1 activator 95, STAT3 act 96, STAT1 blocker 5, STAT3 blocker 13, KCC2 mod -3.9*, HSV replic up inactive, KCC2 sec1 0.0076, KCC2 bumet counter 0.0043, KCC2 sec2 0.022*, HEK293 Tl flux 0.0071, KCC2 retest ouab 0.015* and HEK293 Tl flux2 0.0095.
Screening O=CN/N=C/c1c(O)ccc2ccccc12 returned KCC2 mod 0.35 and HSV replic up inactive.
